Measurements collected from several papers.
Lines come from different studies, so protocols differ.
Target: Homeodomain-interacting protein kinase 1 (HIPK1, Homo sapiens, UniProt Q86Z02)

CC(=O)c1c(NS(C)(=O)=O)c2cc(-c3ccc(Cl)cc3)c(-c3ccc(Cl)cc3Cl)nc2n(C)c1=O  remaining binding (cell-free assay, competition with immobilised ligand; 1 µM): 96%
O=C(O)c1ccc2c(c1)nc(NCCc1ccccc1)c1ccncc12  remaining activity (enzyme activity, inhibitor, radiometric; 1 µM): 12%
Cc1ccc(C(=O)NCc2ccsc2)cc1C#Cc1cn(C(C)C)c2ncnc(N)c12  activity vs control (enzyme activity, inhibitor; 1 µM): 106%
O=C(O)c1ccc2c(c1)nc(Nc1cccc(F)c1)c1ncncc12  remaining activity (enzyme activity, inhibitor, radiometric; 1 µM): 3%
O=C(NCCCC1CCCCC1)c1ccc(CNC(=O)c2cnn(-c3ccccc3)c2C(F)(F)F)cc1  remaining binding (cell-free assay, competition with immobilised ligand; 0.1 µM): 99%
O=C(O)c1ccc2c(c1)nc(Nc1ccc3ccccc3c1)c1ncncc12  remaining activity (enzyme activity, inhibitor, radiometric; 1 µM): 1%
C[C@H](c1ccc(F)cc1)N(Cc1cccc(C(=O)O)c1)C(=O)c1cnc2ccccc2c1  remaining binding (cell-free assay, competition with immobilised ligand; 1 µM): 100%
COc1cc2ncnc(Nc3ccc(Oc4ccccc4)cc3C)c2cc1OC  inhibition (enzyme activity, inhibitor; 1 µM): 1%
CS(=O)(=O)c1cc(C2(NC(=O)c3cncc4c3cnn4-c3ccc(F)cc3)CC2)ccn1  remaining binding (cell-free assay, competition with immobilised ligand; 1 µM): 92%
FC(F)(F)Oc1cccc(-c2cnc3ccc(-c4ccncc4)nn23)c1  activity vs control (enzyme activity, inhibitor, radiometric; 1 µM): 29%
Cc1nccc(COC(=O)N2C[C@@H]3[C@@H](CNC(=O)c4ccc5[nH]nnc5c4)[C@@H]3C2)n1  remaining binding (cell-free assay, competition with immobilised ligand; 1 µM): 82%
COc1cc2ncnc(Nc3ccc(F)c(Cl)c3)c2cc1OCCCN1CCOCC1  remaining signal (cell-free assay; 0.5 µM): 97.6%
CCN(CC)CCNC(=O)c1c(C)[nH]c(/C=C2\C(=O)Nc3ccc(F)cc32)c1C  inhibition (enzyme activity, inhibitor; 0.3 µM): 26%
CC1=C(C#N)C(c2ccc3c(c2)c(NC(=O)c2ccccc2C)nn3C)C(C#N)=C(C)N1  remaining binding (cell-free assay, competition with immobilised ligand; 1 µM): 71%
COc1cccc(CCNc2nc3cc(C(=O)O)ccc3c3cncnc23)c1  remaining activity (enzyme activity, inhibitor, radiometric; 1 µM): 36%
O=C1Nc2ccc(Cl)cc2C1=Cc1cc(Cl)c(O)c(Cl)c1  remaining signal (cell-free assay; 0.5 µM): 102%
Cn1cc(Cl)c2c(Oc3c(F)cc(Nc4cc(Cl)nc(N)n4)cc3F)ccnc21  remaining binding (cell-free assay, competition with immobilised ligand; 0.1 µM): 100%
CNC(=O)c1cc(Oc2ccc(NC(=O)Nc3ccc(Cl)c(C(F)(F)F)c3)cc2)ccn1  inhibition (enzyme activity, inhibitor; 0.3 µM): 14%
CC/C(=N\NC(=O)NCc1cccc(O)c1)c1ccc(O)c(C)c1O  inhibition (enzyme activity, inhibitor; 0.1 µM): 6.3%
O=C(O)c1ccc2c(c1)nc(Nc1ccccc1)c1ccncc12  remaining activity (enzyme activity, inhibitor, radiometric; 1 µM): 30%
COc1cc2nccc(Oc3ccc(NC(=O)c4c5n(n(-c6ccc(F)cc6)c4=O)CCCC5)cc3)c2cc1OC  inhibition (enzyme activity, inhibitor; 0.1 µM): 12%
N#Cc1cccc(Nc2nc3cc(C(=O)O)ccc3c3cncnc23)c1  remaining activity (enzyme activity, inhibitor, radiometric; 1 µM): 17%
Nc1ncnc2occ(-c3ccc(NC(=O)Nc4cc(C(F)(F)F)ccc4F)cc3)c12  remaining signal (cell-free assay, inhibitor; 20 µM): 0.1%
O=C1NC(=O)c2cc(Nc3ccc(F)cc3)c(Nc3ccc(F)cc3)cc21  remaining signal (cell-free assay; 0.5 µM): 102%
O=C(NCc1ncc(C(F)(F)F)cc1Cl)c1ccc2c(c1)C1(CCS(=O)(=O)CC1)[C@@H](C1CC1)N2S(=O)(=O)c1ccc(F)cc1  remaining binding (cell-free assay, competition with immobilised ligand; 1 µM): 70%
O=C(O)c1ccc2c(c1)nc(Nc1ccc(F)c(Cl)c1)c1ncncc12  remaining activity (enzyme activity, inhibitor, radiometric; 1 µM): 6%
FC(F)c1nc2ccccc2n1-c1nc(N2CCOCC2)nc(N2CCOCC2)n1  remaining activity (enzyme activity, inhibitor; 10 µM): 100%
Cc1ccc(Nc2nccc(N(C)c3ccc4c(C)n(C)nc4c3)n2)cc1S(N)(=O)=O  inhibition (enzyme activity, inhibitor; 10 µM): 21%
O=C(O)c1ccc2c(c1)nc(NCCc1ccccc1)c1ncncc12  remaining activity (enzyme activity, inhibitor, radiometric; 1 µM): 18%
